Data on 6 compounds can be found in ChEMBL document CHEMBL3045697, “Acaricidal activity of clove bud oil compounds against Dermatophagoides farinae and Dermatophagoides pteronyssinus (Acari: Pyroglyphidae)” (2003).

A word on the mortality: it is the percentage killed.

Experiment [1] has as its system Dermatophagoides pteronyssinus. The experiment can be described thus: Acaricidal activity against Dermatophagoides pteronyssinus assessed as mortality at 6.4 to 8 ug/cm2 after 24 to 72 hr by fabric disk assay relative to untreated control. The format is functional, organism-based. The method in brief:
(§1)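 Test material in 20 µL ethanol is applied to a 5 cm black cotton fabric disk, and control disks get ethanol alone. After drying 30 s, each disk goes into a covered 5 cm Petri dish with 25 adult mites (7–10 days old), held at 25 ± 1 °C, 75% RH, in darkness. Mortality is scored at 24, 48 and 72 h under a 20× binocular microscope, dead meaning no appendage movement when prodded with a pin. Three replicates; mean ± SE reported.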

Experiment [2] relates to Dermatophagoides farinae. Kind of experiment: Acaricidal activity against Dermatophagoides farinae assessed as mortality at 6.4 ug/cm2 after 48 hr by fabric disk assay relative to untreated control. The format is functional. The method in brief: as §1
The test system of experiment [3] is Dermatophagoides farinae. Kind of experiment: Acaricidal activity against Dermatophagoides farinae assessed as mortality at 8 ug/cm2 after 48 hr by fabric disk assay relative to untreated control. The class given is functional. The method in brief:
as §1

In experiment [4] the test system is Dermatophagoides pteronyssinus. Kind of experiment: Acaricidal activity against Dermatophagoides pteronyssinus after 24 hr by fabric disk assay. The class given is functional.
The test system of experiment [5] is Dermatophagoides farinae. Kind of experiment: Acaricidal activity against Dermatophagoides farinae assessed as mortality at 6.4 ug/cm2 after 72 hr by fabric disk assay relative to untreated control. The format is functional. The method in brief:
as §1

For experiment [6], the system named is Dermatophagoides farinae. The experiment can be described thus: Acaricidal activity against Dermatophagoides farinae assessed as mortality at 6.4 ug/cm2 after 24 hr by fabric disk assay relative to untreated control. The format is functional. Summed up:
as §1

Experiment [7] concerns Dermatophagoides farinae. Kind of experiment: Acaricidal activity against Dermatophagoides farinae assessed as mortality at 8 ug/cm2 after 24 hr by fabric disk assay relative to untreated control. The class given is functional. The method in brief: as §1
The subject of experiment [8] is Dermatophagoides farinae. Kind of experiment: Acaricidal activity against Dermatophagoides farinae assessed as mortality at 8 ug/cm2 after 72 hr by fabric disk assay relative to untreated control. The class given is functional. The method in brief: as §1
The subject of experiment [9] is Dermatophagoides farinae. Kind of experiment: Acaricidal activity against Dermatophagoides farinae after 24 hr by fabric disk assay. The class given is functional.
The test system of experiment [10] is Dermatophagoides farinae. Kind of experiment: Acaricidal activity against Dermatophagoides farinae assessed as mortality at 9.6 ug/cm2 after 48 hr by fabric disk assay relative to untreated control. The class given is functional. The method in brief: as §1
For experiment [11], the system named is Dermatophagoides farinae. Kind of experiment: Acaricidal activity against Dermatophagoides farinae assessed as mortality at 9.6 ug/cm2 after 24 hr by fabric disk assay relative to untreated control. The class given is functional. Summed up: as §1
The test system of experiment [12] is Dermatophagoides farinae. Kind of experiment: Acaricidal activity against Dermatophagoides farinae assessed as mortality at 12.7 ug/cm2 after 72 hr by fabric disk assay relative to untreated control. The class given is functional. Summed up: as §1
In experiment [13] the test system is Dermatophagoides farinae. Kind of experiment: Acaricidal activity against Dermatophagoides farinae assessed as mortality at 12.7 ug/cm2 after 48 hr by fabric disk assay relative to untreated control. The class given is functional. Summed up: as §1
The test system of experiment [14] is Dermatophagoides farinae. The experiment can be described thus: Acaricidal activity against Dermatophagoides farinae assessed as mortality at 12.7 ug/cm2 after 24 hr by fabric disk assay relative to untreated control. The format is functional. The method in brief:
as §1

Experiment [15] relates to Dermatophagoides farinae. The experiment can be described thus: Acaricidal activity against Dermatophagoides farinae assessed as mortality at 9.6 ug/cm2 after 72 hr by fabric disk assay relative to untreated control. The format is functional. The method in brief:
as §1

In experiment [16] the test system is Dermatophagoides pteronyssinus. Kind of experiment: Acaricidal activity against Dermatophagoides pteronyssinus assessed as mortality at 9.6 to 12.7 ug/cm2 after 24 to 72 hr by fabric disk assay relative to untreated control. The format is functional, organism-based. Summed up: (§2)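 Contact bioassay: compound in 20 µL ethanol applied to 5 cm black cotton fabric disks, air-dried 30 s, then placed in Petri dishes with 25 adult mites (7-10 days old). Held at 25 ± 1 °C, 75% RH, in darkness. Controls received ethanol only. Triplicate; mean ± SE.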

The subject of experiment [17] is Dermatophagoides farinae. The experiment can be described thus: Acaricidal activity against Dermatophagoides farinae assessed as mortality at 38.2 ug/cm2 after 72 hr by fabric disk assay relative to untreated control. The format is functional. The method in brief:
as §1

Experiment [18] concerns Dermatophagoides farinae. The experiment can be described thus: Acaricidal activity against Dermatophagoides farinae assessed as mortality at 50.9 ug/cm2 after 48 hr by fabric disk assay relative to untreated control. The class given is functional. The method in brief:
as §1

For experiment [19], the system named is Dermatophagoides farinae. The experiment can be described thus: Acaricidal activity against Dermatophagoides farinae assessed as mortality at 38.2 ug/cm2 after 24 hr by fabric disk assay relative to untreated control. The class given is functional. The method in brief: as §1
Experiment [20] has as its system Dermatophagoides farinae. Kind of experiment: Acaricidal activity against Dermatophagoides farinae assessed as mortality at 50.9 ug/cm2 after 24 hr by fabric disk assay relative to untreated control. The format is functional. Summed up: as §1
For experiment [21], the system named is Dermatophagoides farinae. Kind of experiment: Acaricidal activity against Dermatophagoides farinae assessed as mortality at 38.2 ug/cm2 after 48 hr by fabric disk assay relative to untreated control. The class given is functional. Summed up: as §1
For experiment [22], the system named is Dermatophagoides farinae. The experiment can be described thus: Acaricidal activity against Dermatophagoides farinae assessed as mortality at 50.9 ug/cm2 after 72 hr by fabric disk assay relative to untreated control. The format is functional. Summed up:
as §1

Experiment [23] concerns Dermatophagoides pteronyssinus. The experiment can be described thus: Acaricidal activity against Dermatophagoides pteronyssinus assessed as mortality at 38.2 to 50.9 ug/cm2 after 24 to 72 hr by fabric disk assay relative to untreated control. The class given is functional, organism-based. Summed up:
as §2

Experiment [24] concerns Dermatophagoides pteronyssinus. Kind of experiment: whole plant or invertebrate. The class given is functional. The following applies: 24 h.
Experiment [25] relates to Dermatophagoides farinae. The experiment can be described thus: whole plant or invertebrate. The following applies: 24 h. The class given is functional.
Experiment [26] relates to Dermatophagoides pteronyssinus. Kind of experiment: whole plant or invertebrate. The format is functional. The following applies: 24 h. The source holds these as a separate data set.
Experiment [27] concerns Dermatophagoides farinae. Kind of experiment: whole plant or invertebrate. The class given is functional. The following applies: 24 h. The source holds these as a separate data set.
The test system of experiment [28] is Dermatophagoides farinae. The experiment can be described thus: Acaricidal activity against Dermatophagoides farinae assessed as mortality at 19.1 ug/cm2 after 48 hr by fabric disk assay relative to untreated control. The class given is functional. The method in brief:
as §1

Experiment [29] concerns Dermatophagoides farinae. The experiment can be described thus: Acaricidal activity against Dermatophagoides farinae assessed as mortality at 15.9 ug/cm2 after 72 hr by fabric disk assay relative to untreated control. The format is functional. The method in brief: as §1
Experiment [30] has as its system Dermatophagoides farinae. The experiment can be described thus: Acaricidal activity against Dermatophagoides farinae assessed as mortality at 19.1 ug/cm2 after 72 hr by fabric disk assay relative to untreated control. The class given is functional. Summed up: as §1
Experiment [31] has as its system Dermatophagoides pteronyssinus. Kind of experiment: Acaricidal activity against Dermatophagoides pteronyssinus assessed as mortality at 15.9 to 19.1 ug/cm2 after 24 to 72 hr by fabric disk assay relative to untreated control. The format is functional, organism-based. The method in brief:
as §2

For experiment [32], the system named is Dermatophagoides farinae. Kind of experiment: Acaricidal activity against Dermatophagoides farinae assessed as mortality at 15.9 ug/cm2 after 48 hr by fabric disk assay relative to untreated control. The class given is functional. The method in brief: as §1
The test system of experiment [33] is Dermatophagoides farinae. The experiment can be described thus: Acaricidal activity against Dermatophagoides farinae assessed as mortality at 15.9 ug/cm2 after 24 hr by fabric disk assay relative to untreated control. The format is functional. Summed up: as §1
Experiment [34] relates to Dermatophagoides farinae. The experiment can be described thus: Acaricidal activity against Dermatophagoides farinae assessed as mortality at 19.1 ug/cm2 after 24 hr by fabric disk assay relative to untreated control. The format is functional. Summed up: as §1

Calls of active or inactive are those of the source. The rule behind the calls is not given here.

Consider `CC=Cc1ccc(O)c(OC)c1` (mixture of isomers) [CIS/TRANS-ISOEUGENOL], for which, in experiment [1], the result was Active. The mortality at 6.4 µg/cm2 in the experiment on Dermatophagoides farinae [2], with Dermatophagoides farinae [5] and in the experiment with Dermatophagoides farinae [6] was 66% in each case. Besides, the mortality at 8 µg/cm2 in the experiment with Dermatophagoides farinae [3], with Dermatophagoides farinae [7] and in the experiment on Dermatophagoides farinae [8] was 92% each time. The values for the LD50 (in experiment [4]; in the experiment on Dermatophagoides farinae [9]) were 1.55 microg/cm2 and 5.17 microg/cm2, respectively.
Consider `O=C(OCc1ccccc1)c1ccccc1` [BENZYL BENZOATE], for which the mortality at 9.6 µg/cm2 in the experiment on Dermatophagoides farinae [10], with Dermatophagoides farinae [11] and with Dermatophagoides farinae [15] was 47% in each case. The mortality at 12.7 µg/cm2 worked out at 96% with Dermatophagoides farinae [12], 96% with Dermatophagoides farinae [13] and 85% in the experiment on Dermatophagoides farinae [14]. Further, the LD50 is reported as 6.59 microg/cm2 in experiment [4] and 9.22 microg/cm2 with Dermatophagoides farinae [9]. In addition, the result in experiment [16] was Active.
For the compound `CCN(CC)C(=O)c1cccc(C)c1` [DIETHYLTOLUAMIDE], the mortality at 38.2 µg/cm2 in the experiment with Dermatophagoides farinae [17], with Dermatophagoides farinae [19] and in the experiment with Dermatophagoides farinae [21] was 41% throughout. For the same compound, the mortality at 50.9 µg/cm2 was determined as 83% in the experiment on Dermatophagoides farinae [18], 79% in the experiment with Dermatophagoides farinae [20] and 85% in the experiment with Dermatophagoides farinae [22]. The LD50 amounted to 17.98 microg/cm2 in experiment [4] and 37.59 microg/cm2 in the experiment on Dermatophagoides farinae [9]. Moreover, in experiment [23], the result was Active.
Consider `C=CCc1ccc(O)c(OC)c1` [EUGENOL], for which, in experiment [1], the result was Active. The mortality at 6.4 µg/cm2 with Dermatophagoides farinae [2], in the experiment with Dermatophagoides farinae [5] and with Dermatophagoides farinae [6] was 50% throughout. For the same compound, the mortality at 25.5 µg/cm2 in experiment [24] is 100%; in the experiment on Dermatophagoides farinae [25] it was 11%; in [26], 21%; with Dermatophagoides farinae [27], 100%. Further, the mortality at 8 µg/cm2 with Dermatophagoides farinae [3], in the experiment on Dermatophagoides farinae [7] and with Dermatophagoides farinae [8] was 85% each time. Further, the LD50 in [4] is 3.71 microg/cm2; in the experiment with Dermatophagoides farinae [9] it was 5.47 microg/cm2.
Consider `C=CCc1ccc(OC(C)=O)c(OC)c1` [EUGENYL ACETATE], for which the mortality at 19.1 µg/cm2 in the experiment with Dermatophagoides farinae [28], in the experiment with Dermatophagoides farinae [30] and in the experiment with Dermatophagoides farinae [34] was 88% in each case. The mortality at 25.5 µg/cm2 amounted to 100% in experiment [24], 12% in the experiment on Dermatophagoides farinae [25], 17% in experiment [26] and 100% with Dermatophagoides farinae [27]. Also, the mortality at 15.9 µg/cm2 with Dermatophagoides farinae [29], in the experiment with Dermatophagoides farinae [32] and in the experiment with Dermatophagoides farinae [33] was 65% throughout. For the same compound, in experiment [31], the result was Active. For the same compound, the LD50 in experiment [4] was 5.41 microg/cm2; in the experiment with Dermatophagoides farinae [9], 14.16 microg/cm2.
For the compound `C/C=C\c1ccc(O)c(OC)c1` [ISOEUGENOL], the mortality at 25.5 µg/cm2 in [24] was 100%; in the experiment on Dermatophagoides farinae [25], 21%; in [26], 32%; in the experiment on Dermatophagoides farinae [27], 100%.
